The source of these data is ChEMBL document CHEMBL4229422, “Synthesis and pharmacological evaluation of pyrazolo[4,3-c]quinolinones as high affinity GABAA-R ligands and potential anxiolytics” (Bioorg Med Chem, 2018).

Molecules are shown by their SMILES. Calls of active or inactive are those of the source. No cut-off for these calls is given here.

Data set [1] concerns Rattus norvegicus. In words: Anxiolytic activity in Wistar rat assessed as time spent on open arms at 1 mg/kg, ip administered 30 mins prior to testing measured for 5 mins by elevated plus-maze test (reference value: 20%). In kind it is functional. Put shortly:
(§1)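 Adult male Wistar rats (65–75 days, 280–320 g), group-housed, 12 h light–dark, 21-22 °C, handled on four days beforehand. Doses of 0.25, 0.5, 1 and 3 mg/kg were dissolved in propylenglycol, diluted in aqueous 0.6 % v/v Tween 80 and given ip 30 min before the EPM. Vehicle controls received the same mixture. Behaviour was recorded 5 min as % time in open arms relative to open plus closed arms. About 7 rats per dose, mean ± S.E.M., ANOVA.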

The subject of data set [2] is Rattus norvegicus. The data set can be described thus: Toxicity in Wistar rat assessed as change in locomotor activity at 1 mg/kg, ip administered 30 mins. In kind it is organism-based. To be noted: in vivo, 0.5 h. Put shortly:
(§2)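 Locomotor or exploratory activity was scored as the number of closed-arm entries during the 5 min EPM session. Male Wistar rats (280–320 g) received 0.25–3 mg/kg ip 30 min beforehand, in propylenglycol diluted with 0.6 % v/v Tween 80. Vehicle-injected controls were included. About 7 rats per dose, ANOVA.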

Data set [3] in a line: Displacement of [3H]-FNZ from benzodiazepine binding site of GABAA receptor in bovine synaptosomal membranes after 1 hr by scintillation counting method. In kind it is cell membranes, Bos taurus. Background: Loss of bound radioactivity is the signal in a displacement assay; it reports binding, not function.
The subject of data set [4] is Rattus norvegicus. The data set can be described thus: Anxiogenic activity in Wistar rat assessed as reduction in time spent on open arms at 0.25 to 0.5 mg/kg, ip administered 30 mins prior to testing measured for 5 mins by elevated plus-maze test. In kind it is functional, organism-based. Put shortly: as §1
Data set [5] concerns Rattus norvegicus. The data set can be described thus: Anxiolytic activity in Wistar rat assessed as increase in time spent on open arms at 0.5 mg/kg, ip administered 30 mins prior to testing measured for 5 mins by elevated plus-maze test. In kind it is functional, organism-based. A digest of the protocol: as §1
In data set [6] the test system is Rattus norvegicus. The data set can be described thus: Toxicity in Wistar rat assessed as change in locomotor activity at 0.25 to 3 mg/kg, ip administered 30 mins. In kind it is organism-based. To be noted: in vivo, 0.5 h. A digest of the protocol:
as §2

For data set [7], the system named is Rattus norvegicus. In words: Anxiogenic activity in Wistar rat assessed as reduction in time spent on open arms at 0.25 to 3 mg/kg, ip administered 30 mins prior to testing measured for 5 mins by elevated plus-maze test. In kind it is functional, organism-based. Put shortly:
as §1

The term IC50 denotes the concentration that gives 50% inhibition. Lower therefore signals greater potency. In general, Ki refers to a dissociation constant, usually derived from enzyme kinetics or from competition with a known ligand. The low end stands for tighter binding, the high end for weaker binding.

In the case of `COc1ccc(-n2nc3c4cc(C)ccc4[nH]cc-3c2=O)cc1`, the Activity in data set [1] is 50%; in data set [2], “Non-Toxic”. In addition, the concentration for half-maximal inhibition (IC50) in data set [3] stood at 0.542 nM. Further, the Ki in data set [3] stood at 0.288 nM.

Turning to `Cc1ccc2[nH]cc3c(=O)n(-c4ccc(F)cc4)nc-3c2c1`, in data set [3], the IC50 came to 1.15 nM and the Ki is 0.612 nM.

In data set [3], `COc1ccc2[nH]cc3c(=O)n(-c4ccc(F)cc4)nc-3c2c1` had an IC50 of 1.84 nM and a Ki of 0.98 nM.

As to `O=c1c2c[nH]c3ccc(Br)cc3c-2nn1-c1ccccc1`, in data set [4], the outcome was Active. In data set [3], this compound showed an IC50 of 0.823 nM and an inhibition constant Ki of 0.437 nM.

`COc1ccc(-n2nc3c4cc(Br)ccc4[nH]cc-3c2=O)cc1`: the result in data set [5] was Active. In data set [6], the Activity entry is given as “Non-Toxic”. Besides, in data set [3], the IC50 came to 0.326 nM and the inhibitory constant (Ki) amounted to 0.173 nM.

Regarding `O=c1c2c[nH]c3ccc(Br)cc3c-2nn1-c1ccc(F)cc1`, the outcome in data set [7] was Active. Also, the Activity result in data set [6] is recorded as “Toxic”. Moreover, in data set [3], the IC50 came to 1.47 nM and affinity was put at a Ki of 0.78 nM.

For `COc1ccc2[nH]cc3c(=O)n(-c4ccccc4F)nc-3c2c1`, in data set [3], the IC50 worked out at 1.5 nM and affinity was put at a Ki of 0.797 nM.

In data set [3], `Cc1ccc2[nH]cc3c(=O)n(-c4ccccc4)nc-3c2c1` yielded an IC50 of 0.589 nM and a Ki of 0.313 nM.

As to `Cc1ccc2[nH]cc3c(=O)n(-c4ccccc4F)nc-3c2c1`, in data set [3], the half-inhibitory concentration (IC50) worked out at 0.37 nM and affinity was put at a Ki of 0.196 nM.
